Holding throughout (type): cell-based
Data set [1] concerns the target G-protein coupled receptor 55 (Homo sapiens) (UniProt Q9Y2T6). As to the kind of experiment: Inverse agonist activity at GPR55 in human MCF7 cells assessed as reduction in cell viability at 5 uM treated 30 mins after 10 uM GPR55 selective antagonist CID16020046 treatment followed by incubation for 24 hrs by MTT assay. The gist of the method:
(§1)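 Cells pretreated with GPR55 antagonist CID16020046 for 30 min before test compound addition; proliferation compared against DMSO-treated cells.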
(Tetrazolium assays rely on reduction of a dye to a coloured formazan, in cell work by metabolically active cells.)

Data set [2] has the same target. As to the kind of experiment: Inverse agonist activity at GPR55 in human MDA-MB-468 cells assessed as reduction in cell viability at 5 uM incubated for 24 hrs by MTT assay.
For data set [3] the target is unchanged. As to the kind of experiment: Inverse agonist activity at GPR55 in human T47D cells assessed as reduction in cell viability at 5 uM incubated for 24 hrs by MTT assay.
For a further data set, the system named is MCF-10A. As to the kind of experiment: Cytotoxicity in human MCF10A cells assessed as reduction in cell viability incubated for 24 hrs by MTT assay. The gist of the method: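 EC50 from MTT viability after 24 h exposure; values in micromolar, mean of triplicate (n = 3) determinations. MCF10A described as […]; MDA-MB-231 noted as GPR55-overexpressing.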

For data set [4], the target named is G-protein coupled receptor 55 (Homo sapiens) (UniProt Q9Y2T6). As to the kind of experiment: Inverse agonist activity at GPR55 in human MCF7 cells assessed as reduction in cell viability at 5 uM incubated for 24 hrs by MTT assay.
G-protein coupled receptor 55 (Homo sapiens), sequence (Q9Y2T6 whole entry): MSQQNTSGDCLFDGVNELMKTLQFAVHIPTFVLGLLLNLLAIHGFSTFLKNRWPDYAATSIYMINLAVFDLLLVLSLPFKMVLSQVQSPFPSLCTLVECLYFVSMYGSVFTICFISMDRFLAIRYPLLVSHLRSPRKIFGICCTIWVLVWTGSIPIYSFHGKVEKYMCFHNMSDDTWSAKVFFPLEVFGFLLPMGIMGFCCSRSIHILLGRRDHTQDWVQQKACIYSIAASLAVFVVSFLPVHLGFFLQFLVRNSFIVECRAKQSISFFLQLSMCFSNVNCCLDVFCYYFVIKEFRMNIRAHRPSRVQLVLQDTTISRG
Data set [5] shares this target. As to the kind of experiment: Inverse agonist activity at GPR55 in human MDA-MB-231 cells assessed as reduction in cell viability at 5 uM incubated for 24 hrs by MTT assay.
The target is the same in data set [6]. As to the kind of experiment: Inverse agonist activity at GPR55 in human MDA-MB-468 cells assessed as reduction in cell viability at 5 uM treated 30 mins after 10 uM GPR55 selective antagonist CID16020046 treatment followed by incubation for 24 hrs by MTT assay. The gist of the method:
as §1

Data set [7] can be described thus: Cytotoxicity in human PBMC assessed as cell viability at 100 uM incubated for 24 to 48 hrs hrs by trypan blue dye exclusion assay. The note with it: PBMC (peripheral blood mononuclear cells), read-out: Activity. The gist of the method: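 Peripheral blood mononuclear cells exposed at 100 μM for 24 or 48 h; viability scored by trypan blue dye exclusion, reported as percent viable cells.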

Data set [8] concerns the target G-protein coupled receptor 55 (Homo sapiens) (UniProt Q9Y2T6). As to the kind of experiment: Inverse agonist activity at GPR55 in human MDA-MB-231 cells assessed as reduction in cell viability at 5 uM treated 30 mins after 10 uM GPR55 selective antagonist CID16020046 treatment followed by incubation for 24 hrs by MTT assay. The gist of the method: as §1
Data set [9] shares this target. As to the kind of experiment: Inverse agonist activity at GPR55 in human T47D cells assessed as reduction in cell viability at 5 uM treated 30 mins after 10 uM GPR55 selective antagonist CID16020046 treatment followed by incubation for 24 hrs by MTT assay.

Activity calls are given as the source filed them. No cut-off for these calls is given here.

Here are results for two compounds from ChEMBL document CHEMBL4316642, “Discovery of 1,4-Naphthoquinones as a New Class of Antiproliferative Agents Targeting GPR55” (ACS Med Chem Lett, 2019).

As usually defined, the EC50 is the midpoint of the concentration-response curve.

In the case of `O=C1C(Cl)=C(N2CCOCC2)C(=O)c2c(O)ccc(O)c21`, the outcome in data set [1], in data set [3], in data set [6], in [8] and in data set [9] was inactive. Further, the result in [2], in data set [4] and in data set [5] was Active. The EC50 with MCF-10A was 3.7 µM. For the same compound, the viability at 100 µM in [7] is 70%.

In the case of `O=C1C(Cl)=C(N2CCCCC2)C(=O)c2c(O)ccc(O)c21`, in the data set with MCF-10A, the EC50 was determined as 2.5 µM. The viability at 100 µM in data set [7] stood at 65%.
